Experimental data as given in ChEMBL document CHEMBL4477242, “Synthesis, structure and antimicrobial evaluation of a new gossypol triazole conjugates functionalized with aliphatic chains and benzyloxy groups” (2016).
Values after ≈ are worked out from the molar mass of the structure shown.

What was measured:
[1] = system: Fusarium oxysporum f. sp. lycopersici; assay: Antifungal activity against Fusarium oxysporum f. sp. lycopersici after 18 hrs by serial microdilution assay; assay type: functional
Method in brief: (§1)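 Fungal strains tested by MIC determination, with miconazole run as the reference antifungal. The two Fusarium oxysporum formae speciales are isolates from plants (cabbage and tomatoes).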

Streptococcus pneumoniae = assay: Antibacterial activity against Streptococcus pneumoniae ATCC 49619 after 18 hrs by serial microdilution assay; assay type: functional; conditions: ATCC 49619, 18 h
Fusarium acuminatum = assay: Antifungal activity against Fusarium acuminatum ATCC 46651 after 18 hrs by serial microdilution assay; assay type: functional; conditions: ATCC 46651, 18 h; method in brief: as §1
Rhizopus stolonifer [2] = assay: Reduction in ergosterol content in Rhizopus stolonifer ATCC 56227 at 256 microg/ml by HPLC analysis; assay type: functional, organism-based; conditions: TDE = time-dependent effect
Method in brief: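 Treated fungal material was derivatised and its ergosterol measured by HPLC from the area of the ergosterol peak at Rt 8.26 min. Content is expressed as mg per 1 g dry fungal mass and followed over incubation time up to 96 h.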

[3] = system: Staphylococcus epidermidis; assay: Antibacterial activity against Staphylococcus epidermidis ATCC 12228 after 18 hrs by serial microdilution assay; assay type: functional; conditions: ATCC 12228, 18 h
[4] = Antifungal activity against Fusarium oxysporum f. sp. betae after 18 hrs by serial microdilution assay; assay type: functional; method in brief: as §1
Staphylococcus aureus [5] = assay: Antibacterial activity against Staphylococcus aureus ATCC 6538 after 18 hrs by serial microdilution assay; assay type: functional; conditions: ATCC 6538, 18 h
Micrococcus luteus = assay: Antibacterial activity against Micrococcus luteus ATCC 10240 after 18 hrs by serial microdilution assay; assay type: functional; conditions: ATCC 10240, 18 h
Staphylococcus aureus [6] = assay: Antibacterial activity against methicillin-resistant Staphylococcus aureus 2 after 18 hrs by serial microdilution assay; assay type: functional; conditions: Staphylococcus aureus, 2, 18 h
[7] = system: Staphylococcus epidermidis; assay: Antibacterial activity against Staphylococcus epidermidis ATCC 49134 after 18 hrs by serial microdilution assay; assay type: functional; conditions: ATCC 49134, 18 h
Bacillus subtilis = assay: Antibacterial activity against Bacillus subtilis […] after 18 hrs by serial microdilution assay; assay type: functional
Rhizopus stolonifer [8] = assay: Antifungal activity against Rhizopus stolonifer ATCC 56227b after 18 hrs by serial microdilution assay; assay type: functional; method in brief: as §1
Staphylococcus aureus [9] = assay: Antibacterial activity against Staphylococcus aureus ATCC 25923 after 18 hrs by serial microdilution assay; assay type: functional; conditions: ATCC 25923, 18 h
Aspergillus fumigatus = assay: Antifungal activity against Aspergillus fumigatus ATCC 204305 after 18 hrs by serial microdilution assay; assay type: functional; conditions: ATCC 204305, 18 h; method in brief: as §1
Aspergillus brasiliensis = assay: Antifungal activity against Aspergillus brasiliensis ATCC 16404 after 18 hrs by serial microdilution assay; assay type: functional; conditions: ATCC 16404, 18 h; method in brief: as §1
[10] = system: Trichophyton mentagrophytes; assay: Antifungal activity against Trichophyton mentagrophytes ATCC 9533 after 18 hrs by serial microdilution assay; assay type: functional; conditions: ATCC 9533, 18 h; method in brief: as §1
Staphylococcus aureus [11] = assay: Antibacterial activity against methicillin-resistant Staphylococcus aureus 1 after 18 hrs by serial microdilution assay; assay type: functional; conditions: Staphylococcus aureus, 1, 18 h
Rhizopus stolonifer [12] = assay: Reduction in ergosterol content in Rhizopus stolonifer ATCC 56227 assessed per gram of dry fungi mass at 256 microg/ml incubated for 24 hrs measured after 24 to 96 hrs by HPLC analysis; assay type: functional
Method in brief: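 Ergosterol was quantified by HPLC in derivatized fungal material from treated cultures, using the peak area at a retention time of 8.26 min. Results are expressed as mg ergosterol per 1 g of dry fungal mass. Content was followed over incubation time, up to 96 h.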

Structure (SMILES): Cc1cc2c(C(C)C)c(O)c(O)c(C=O)c2c(O)c1-c1c(C)cc2c(C(C)C)c(O)c(O)c(C=O)c2c1O [GOSSYPOL]
- MIC [1]: 32 µg/mL (≈ 61.7 µM)
- MIC (Streptococcus pneumoniae): 16 µg/mL (≈ 30.9 µM)
- MIC (Fusarium acuminatum): 128 µg/mL (≈ 247 µM)
- Activity (Rhizopus stolonifer [2]): Tde
- MIC [3]: 16 µg/mL (≈ 30.9 µM)
- MIC [4]: 32 µg/mL (≈ 61.7 µM)
- MIC (Staphylococcus aureus [5]): 16 µg/mL (≈ 30.9 µM)
- MIC (Micrococcus luteus): 32 µg/mL (≈ 61.7 µM)
- MIC (Staphylococcus aureus [6]): 16 µg/mL (≈ 30.9 µM)
- MIC [7]: 16 µg/mL (≈ 30.9 µM)
- MIC (Bacillus subtilis): 16 µg/mL (≈ 30.9 µM)
- MIC (Rhizopus stolonifer [8]): 128 µg/mL (≈ 247 µM)
- MIC (Staphylococcus aureus [9]): 16 µg/mL (≈ 30.9 µM)
- MIC (Aspergillus fumigatus): 256 µg/mL (≈ 494 µM)
- MIC (Aspergillus brasiliensis): 256 µg/mL (≈ 494 µM)
- MIC [10]: 128 µg/mL (≈ 247 µM)
- MIC (Staphylococcus aureus [11]): 16 µg/mL (≈ 30.9 µM)

Structure (SMILES): CCCCCc1cn(CCN/C=C2\C(=O)C(O)=C(C(C)C)c3cc(C)c(-c4c(C)cc5c(c4O)/C(=C/NCCn4cc(CCCCC)nn4)C(=O)C(O)=C5C(C)C)c(O)c32)nn1
- MIC [1]: 64 µg/mL (≈ 75.6 µM)
- MIC (Streptococcus pneumoniae): > 256 µg/mL
- MIC (Fusarium acuminatum): 256 µg/mL (≈ 302 µM)
- MIC [3]: > 256 µg/mL
- MIC [4]: 64 µg/mL (≈ 75.6 µM)
- MIC (Staphylococcus aureus [5]): > 256 µg/mL
- MIC (Micrococcus luteus): > 256 µg/mL
- MIC (Staphylococcus aureus [6]): > 256 µg/mL
- MIC [7]: > 256 µg/mL
- MIC (Bacillus subtilis): > 256 µg/mL
- MIC (Rhizopus stolonifer [8]): 128 µg/mL (≈ 151 µM)
- MIC (Staphylococcus aureus [9]): > 256 µg/mL
- MIC (Aspergillus fumigatus): 256 µg/mL (≈ 302 µM)
- MIC (Aspergillus brasiliensis): 256 µg/mL (≈ 302 µM)
- MIC [10]: 256 µg/mL (≈ 302 µM)
- MIC (Staphylococcus aureus [11]): > 256 µg/mL

Structure (SMILES): CCCCc1cn(CCCN/C=C2\C(=O)C(O)=C(C(C)C)c3cc(C)c(-c4c(C)cc5c(c4O)/C(=C/NCCCn4cc(CCCC)nn4)C(=O)C(O)=C5C(C)C)c(O)c32)nn1
- MIC [1]: 64 µg/mL (≈ 75.6 µM)
- MIC (Streptococcus pneumoniae): > 256 µg/mL
- MIC (Fusarium acuminatum): 256 µg/mL (≈ 302 µM)
- MIC [3]: > 256 µg/mL
- MIC [4]: 64 µg/mL (≈ 75.6 µM)
- MIC (Staphylococcus aureus [5]): > 256 µg/mL
- MIC (Micrococcus luteus): > 256 µg/mL
- MIC (Staphylococcus aureus [6]): > 256 µg/mL
- MIC [7]: > 256 µg/mL
- MIC (Bacillus subtilis): > 256 µg/mL
- MIC (Rhizopus stolonifer [8]): 128 µg/mL (≈ 151 µM)
- MIC (Staphylococcus aureus [9]): > 256 µg/mL
- MIC (Aspergillus fumigatus): 256 µg/mL (≈ 302 µM)
- MIC (Aspergillus brasiliensis): 256 µg/mL (≈ 302 µM)
- MIC [10]: 256 µg/mL (≈ 302 µM)
- MIC (Staphylococcus aureus [11]): > 256 µg/mL

Structure (SMILES): CCCCCc1cn(CCCN/C=C2\C(=O)C(O)=C(C(C)C)c3cc(C)c(-c4c(C)cc5c(c4O)/C(=C/NCCCn4cc(CCCCC)nn4)C(=O)C(O)=C5C(C)C)c(O)c32)nn1
- MIC [1]: 64 µg/mL (≈ 73.1 µM)
- MIC (Streptococcus pneumoniae): > 256 µg/mL
- MIC (Fusarium acuminatum): 256 µg/mL (≈ 293 µM)
- MIC [3]: > 256 µg/mL
- MIC [4]: 64 µg/mL (≈ 73.1 µM)
- MIC (Staphylococcus aureus [5]): > 256 µg/mL
- MIC (Micrococcus luteus): > 256 µg/mL
- MIC (Staphylococcus aureus [6]): > 256 µg/mL
- MIC [7]: > 256 µg/mL
- MIC (Bacillus subtilis): > 256 µg/mL
- MIC (Rhizopus stolonifer [8]): 128 µg/mL (≈ 146 µM)
- MIC (Staphylococcus aureus [9]): > 256 µg/mL
- MIC (Aspergillus fumigatus): 256 µg/mL (≈ 293 µM)
- MIC (Aspergillus brasiliensis): 256 µg/mL (≈ 293 µM)
- MIC [10]: 256 µg/mL (≈ 293 µM)
- MIC (Staphylococcus aureus [11]): > 256 µg/mL

Structure (SMILES): CCCc1cn(CCN/C=C2\C(=O)C(O)=C(C(C)C)c3cc(C)c(-c4c(C)cc5c(c4O)/C(=C/NCCn4cc(CCC)nn4)C(=O)C(O)=C5C(C)C)c(O)c32)nn1
- MIC [1]: 64 µg/mL (≈ 80.9 µM)
- MIC (Streptococcus pneumoniae): 256 µg/mL (≈ 324 µM)
- MIC (Fusarium acuminatum): 256 µg/mL (≈ 324 µM)
- MIC [3]: 256 µg/mL (≈ 324 µM)
- MIC [4]: 64 µg/mL (≈ 80.9 µM)
- MIC (Staphylococcus aureus [5]): 256 µg/mL (≈ 324 µM)
- MIC (Micrococcus luteus): > 256 µg/mL
- MIC (Staphylococcus aureus [6]): > 256 µg/mL
- MIC [7]: 256 µg/mL (≈ 324 µM)
- MIC (Bacillus subtilis): > 256 µg/mL
- MIC (Rhizopus stolonifer [8]): 128 µg/mL (≈ 162 µM)
- MIC (Staphylococcus aureus [9]): 256 µg/mL (≈ 324 µM)
- MIC (Aspergillus fumigatus): 256 µg/mL (≈ 324 µM)
- MIC (Aspergillus brasiliensis): 256 µg/mL (≈ 324 µM)
- MIC [10]: 256 µg/mL (≈ 324 µM)
- MIC (Staphylococcus aureus [11]): > 256 µg/mL

Structure (SMILES): Clc1ccc(COC(Cn2ccnc2)c2ccc(Cl)cc2Cl)c(Cl)c1 (stereo unspecified) [MICONAZOLE]
- MIC [1]: 16 µg/mL (≈ 38.4 µM)
- MIC [4]: 16 µg/mL (≈ 38.4 µM)

Structure (SMILES): CCCc1cn(CCCN/C=C2\C(=O)C(O)=C(C(C)C)c3cc(C)c(-c4c(C)cc5c(c4O)/C(=C/NCCCn4cc(CCC)nn4)C(=O)C(O)=C5C(C)C)c(O)c32)nn1
- MIC [1]: 64 µg/mL (≈ 78.1 µM)
- MIC [4]: 64 µg/mL (≈ 78.1 µM)

Structure (SMILES): CCCCc1cn(CCN/C=C2\C(=O)C(O)=C(C(C)C)c3cc(C)c(-c4c(C)cc5c(c4O)/C(=C/NCCn4cc(CCCC)nn4)C(=O)C(O)=C5C(C)C)c(O)c32)nn1
- MIC [1]: 64 µg/mL (≈ 78.1 µM)
- MIC (Streptococcus pneumoniae): > 256 µg/mL
- MIC (Fusarium acuminatum): 256 µg/mL (≈ 313 µM)
- MIC [3]: > 256 µg/mL
- MIC [4]: 64 µg/mL (≈ 78.1 µM)
- MIC (Staphylococcus aureus [5]): > 256 µg/mL
- MIC (Micrococcus luteus): > 256 µg/mL
- MIC (Staphylococcus aureus [6]): > 256 µg/mL
- MIC [7]: > 256 µg/mL
- MIC (Bacillus subtilis): > 256 µg/mL
- MIC (Rhizopus stolonifer [8]): 128 µg/mL (≈ 156 µM)
- MIC (Staphylococcus aureus [9]): > 256 µg/mL
- MIC (Aspergillus fumigatus): 256 µg/mL (≈ 313 µM)
- MIC (Aspergillus brasiliensis): 256 µg/mL (≈ 313 µM)
- MIC [10]: 256 µg/mL (≈ 313 µM)
- MIC (Staphylococcus aureus [11]): > 256 µg/mL

Structure (SMILES): Cc1cc2c(c(O)c1-c1c(C)cc3c(c1O)/C(=C/NCCn1cc(COCc4ccccc4)nn1)C(=O)C(O)=C3C(C)C)/C(=C/NCCn1cc(COCc3ccccc3)nn1)C(=O)C(O)=C2C(C)C
- MIC [1]: 16 µg/mL (≈ 16.9 µM)
- MIC (Streptococcus pneumoniae): > 256 µg/mL
- MIC (Fusarium acuminatum): 128 µg/mL (≈ 135 µM)
- Activity (Rhizopus stolonifer [2]): Tde
- MIC [3]: > 256 µg/mL
- MIC [4]: 16 µg/mL (≈ 16.9 µM)
- MIC (Staphylococcus aureus [5]): > 256 µg/mL
- MIC (Micrococcus luteus): > 256 µg/mL
- MIC (Staphylococcus aureus [6]): > 256 µg/mL
- MIC [7]: > 256 µg/mL
- MIC (Bacillus subtilis): > 256 µg/mL
- MIC (Rhizopus stolonifer [8]): 64 µg/mL (≈ 67.6 µM)
- MIC (Staphylococcus aureus [9]): > 256 µg/mL
- MIC (Aspergillus fumigatus): 256 µg/mL (≈ 270 µM)
- MIC (Aspergillus brasiliensis): 128 µg/mL (≈ 135 µM)
- MIC [10]: 256 µg/mL (≈ 270 µM)
- Activity (Rhizopus stolonifer [12]): 1 mg
- MIC (Staphylococcus aureus [11]): > 256 µg/mL

Structure (SMILES): Cc1cc2c(c(O)c1-c1c(C)cc3c(c1O)/C(=C/NCCCn1cc(COCc4ccccc4)nn1)C(=O)C(O)=C3C(C)C)/C(=C/NCCCn1cc(COCc3ccccc3)nn1)C(=O)C(O)=C2C(C)C
- MIC [1]: 16 µg/mL (≈ 16.4 µM)
- MIC [4]: 16 µg/mL (≈ 16.4 µM)
